Assay results as given in ChEMBL document CHEMBL3867450, “Synthesis of Natural Acylphloroglucinol-Based Antifungal Compounds against Cryptococcus Species” (J Nat Prod, 2016).
In brackets after ≈: the same amount, converted by molar mass.

Assays:
[1] = tested on: Cryptococcus bacillisporus; assay: Antifungal activity against Cryptococcus gattii ATCC 32609 assessed as growth inhibition measured after 72 hrs by CLSI method; format: functional; conditions: ATCC 32609, 72 h
Outline: (§1)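 Susceptibility testing by a modified CLSI (formerly NCCLS) method against C. neoformans ATCC 90113, C. neoformans H99 (from Duke University) or C. gattii ATCC 32609. The top test concentration was 20 μg/mL. MIC is the lowest concentration allowing no detectable growth. IC50 is the concentration giving 50% growth inhibition.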

Cryptococcus neoformans [2] = assay: Antifungal activity against Cryptococcus neoformans H99 assessed as growth inhibition measured after 72 hrs by CLSI method; format: functional; conditions: var grubii H99 ; outline: as §1
[3] = Antifungal activity against Cryptococcus neoformans ATCC 90113 assessed as growth inhibition measured after 72 hrs by CLSI method; format: functional; outline: as §1
[4] = Selectivity index, ratio of IC50 for African green monkey Vero cells to MIC for Cryptococcus neoformans ATCC 90113; format: toxicity, cell-based; conditions: read-out: Selectivity Index
Outline: (§2)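 Selectivity index is the mammalian-cell IC50 (neutral red assay, Vero or LLC-PK1) divided by the MIC against C. neoformans ATCC 90113 (modified CLSI method).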

[5] = Cytotoxicity against pig LLC-PK1 cells assessed as reduction in viable cells measured after 48 hrs by neutral red dye-based method; format: toxicity, cell-based; conditions: pig (Sus scrofa)
Outline: (§3)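 Vero (African green monkey kidney […]) and LLC-PK1 (pig kidney epithelial) cells were scored for viability by neutral red uptake. The top test concentration was 50 μg/mL. IC50 is the concentration causing 50% growth inhibition of the mammalian cells.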

[6] = Antifungal activity against Cryptococcus neoformans ATCC 90113 assessed as growth inhibition at 20 ug/ml measured after 72 hrs by CLSI method; format: functional
Outline: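 Primary screen against C. neoformans ATCC 90113 by a modified CLSI method at 20 μg/mL. Growth inhibition above 50% at this concentration was scored as active and taken to further testing.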

[7] = Selectivity index, ratio of IC50 for pig LLC-PK1 cells to MIC for Cryptococcus neoformans ATCC 90113; format: toxicity, cell-based; conditions: read-out: Selectivity Index; outline: as §2
[8] = Cytotoxicity against African green monkey Vero cells assessed as reduction in viable cells measured after 48 hrs by neutral red dye-based method; format: toxicity, cell-based; conditions: African green monkey (Chlorocebus sabaeus); outline: as §3
Cryptococcus neoformans [9] = assay: Antifungal activity against Cryptococcus neoformans ATCC 90113 assessed as growth inhibition at 20 ug/ml measured after 72 hrs by CLSI method; conditions: read-out: GI
[10] = tested on: Cryptococcus bacillisporus; assay: Antifungal activity against Cryptococcus gattii ATCC 32609 assessed as growth inhibition at 20 ug/ml measured after 72 hrs by CLSI method; format: functional; conditions: ATCC 32609, 72 h, read-out: GI

| Compound | MIC [1] [µg/mL] | MIC (Cryptococcus neoformans [2]) [µg/mL] | MIC [3] [µg/mL] | selectivity ratio [4] | IC50 at 48 h [5] [µg/mL] | growth inhibition (GI) [6] [%] | selectivity ratio [7] | IC50 at 48 h [8] [µg/mL] | inhibition of growth at 20 µg/mL (Cryptococcus neoformans [9]) [%] | inhibition of growth at 20 µg/mL [10] [%] |
| --- | --- | --- | --- | --- | --- | --- | --- | --- | --- | --- |
| CCCC(=O)c1c(O)cc(O)c(C(=O)CCC)c1O | 1.5 (≈ 5.63 µM) | 2.5 (≈ 9.39 µM) | 2.1 (≈ 7.89 µM) | 6.9 | 24.5 (≈ 92 µM) | > 50 | 11.7 | 14.5 (≈ 54.5 µM) | – | – |
| CCCC(=O)c1c(O)cc(O)cc1O | – | – | – | – | – | < 50 | – | – | – | – |
| CC(C)C(=O)c1c(O)cc(OCc2c(F)cccc2Cl)cc1O | – | – | – | – | – | < 50 | – | – | – | – |
| CC(C)C(=O)c1c(O)cc(O)c(Cc2ccccc2)c1O | 10 (≈ 34.9 µM) | 16.7 (≈ 58.3 µM) | 6.7 (≈ 23.4 µM) | 4.2 | 28.5 (≈ 99.5 µM) | > 50 | 4.3 | 28 (≈ 97.8 µM) | – | – |
| CC(C)=CCC/C(C)=C/Cc1c(O)cc(O)c(C(=O)C(C)C)c1O | 1 (≈ 3.01 µM) | 1.7 (≈ 5.11 µM) | 1.7 (≈ 5.11 µM) | 13.2 | 24.5 (≈ 73.7 µM) | > 50 | 14.4 | 22.5 (≈ 67.7 µM) | – | – |
| CC(C)C(=O)c1c(O)cc(OCC(=O)NC(C)(C)C)cc1O | – | – | – | – | – | < 50 | – | – | – | – |
| CCCC(=O)c1c(O)cc(O)c(CC=C(C)C)c1O | 5 (≈ 18.9 µM) | 8.3 (≈ 31.4 µM) | 3.3 (≈ 12.5 µM) | 4.9 | 28 (≈ 106 µM) | > 50 | 8.5 | 16.3 (≈ 61.7 µM) | – | – |
| CC(C)C(=O)c1c(O)cc(O)c(CC#N)c1O | – | – | – | – | – | < 50 | – | – | < 50 | < 50 |
| CC(C)=CCc1c(O)cc(O)c(C(=O)C(C)(C)C)c1O | – | – | – | – | – | < 50 | – | – | – | – |
| CC(C)C(=O)c1c(O)cc(O)cc1O | – | – | – | – | – | < 50 | – | – | – | – |
| CC(C)C(=O)c1c(O)cc(O)c(Cc2c(F)cccc2Cl)c1O | 4.2 (≈ 12.4 µM) | 6.7 (≈ 19.8 µM) | 1.7 (≈ 5.02 µM) | 16.5 | 26.3 (≈ 77.6 µM) | > 50 | 15.5 | 28 (≈ 82.7 µM) | – | – |
| CC(C)C(=O)c1c(O)cc(O)cc1OCc1c(Cl)cccc1Cl | 5 (≈ 14.1 µM) | 5 (≈ 14.1 µM) | 8.3 (≈ 23.4 µM) | 3.9 | 34.5 (≈ 97.1 µM) | > 50 | 4.2 | 32.5 (≈ 91.5 µM) | – | – |
| C[C@@H]1[C@H](O)[C@@H](C)/C=C/C=C/C=C/C=C/C=C/C=C/C=C/[C@H](O[C@@H]2O[C@H](C)[C@@H](O)[C@H](N)[C@@H]2O)C[C@@H]2O[C@](O)(C[C@@H](O)C[C@@H](O)[C@H](O)CC[C@@H](O)C[C@@H](O)CC(=O)O[C@H]1C)C[C@H](O)[C@H]2C(=O)O [AMPHOTERICIN B] | 0.3 (≈ 0.325 µM) | 0.3 (≈ 0.325 µM) | 0.4 (≈ 0.433 µM) | – | – | – | – | – | – | – |
| CCOC(=O)COc1cc(O)c(C(=O)C(C)C)c(OCC(=O)OCC)c1 | – | – | – | – | – | < 50 | – | – | – | – |
| CC(C)C(=O)c1c(O)cc(O)cc1OCC(=O)NC(C)(C)C | – | – | – | – | – | < 50 | – | – | – | – |
| CC(C)(C)C(=O)c1c(O)cc(O)cc1O | – | – | – | – | – | < 50 | – | – | – | – |
| CCOC(=O)COc1cc(O)cc(O)c1C(=O)C(C)C | – | – | – | – | – | < 50 | – | – | – | – |
| CCOC(=O)Cc1c(O)cc(O)c(C(=O)C(C)C)c1O | – | – | – | – | – | < 50 | – | – | < 50 | < 50 |
